SUMO Mot1 rescue – inhibitors of SUMOylation pathway: yeast Mot1-301 growth rescue | S. cerevisiae Mot1-301 growth rescue, ATP luminescence, 38.5C; percent above DMSO median, 100 means doubled | growth rescue, % at 18.8 µM | hit rate 1% among 320,000;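 active means every valid replicate shows activation above 250% relative to neutral control wells; inactive means the rest, any valid replicate at or below 250%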
KCNQ1 block – blocks the human KCNQ1 potassium channel. hit rate 1.3% among 310,000. P51787. CHO-K1 KCNQ1, FluxOR thallium flux fluorescence; stronger effect = higher value. B-score at 10 µM. AID 2642;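 active means compounds whose thallium flux B-score, printed positive for inhibition, exceeds three library SD while starting fluorescence stays within three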;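 further: channel opened by potassium depolarization with thallium stimulus after 20 min compound exposure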
AI-2 QS modul – Vibrio harveyi AI-2 quorum sensing modulation | Vibrio harveyi JMH597 AI-2 luminescence/OD600 ratio, 9 h; stronger effect = lower value; strain lacks LuxN and CqsS sensors; 0 = neutral-control median | activity change, % at 7.5 µM | hit rate 0.4% among 300,000 | AID 2094; in the data active means activity change below about -75%, passing the limit was not always enough; inconclusive means no clear call, values can overlap the other calls;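 further: luminescence divided by OD600 gain over 9 h not by final OD600 alone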
KCNQ1 pot – potentiators or activators of human KCNQ1 potassium channel; P51787; CHO-K1 KCNQ1, thallium flux FluxOR fluorescence; stronger effect = higher value; B-score at 10 µM; hit rate 0.35% among 310,000; AID 2648;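 active means fluorescence ratio B-score, a plate-corrected score, at least three library SD, with initial intensity B-score within 5 SD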
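Test system: CHO-K1 cells stably expressing KCNQ1 / Medium: assay buffer / Also added: depolarizing K+/Tl+ stimulus, K2SO4 and Tl2SO4 each 12.5 mM in 5x stock / Incubation: 90 min dye loading and 20 min compound exposure, both at room temperature / Signal: thallium influx via FluxOR fluorescence, kinetic imaging / Evaluation: B score of baseline-normalized fluorescence ratio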
hERG rescue – compounds protecting human hERG from proarrhythmic drug block; Q12809; CHO-hERG, FluxOR thallium flux, dofetilide IC70 present; activation (rescue from dofetilide block), less the hit threshold, % at 10 µM; hit rate 0.51% among 310,000; AID 1511;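 active means activation above the mean of controls blocked by dofetilide plus 5 SD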;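 further: thallium influx through hERG after potassium depolarization seen as dye fluorescence rise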
Target sequence (Q12809 whole entry, looked up): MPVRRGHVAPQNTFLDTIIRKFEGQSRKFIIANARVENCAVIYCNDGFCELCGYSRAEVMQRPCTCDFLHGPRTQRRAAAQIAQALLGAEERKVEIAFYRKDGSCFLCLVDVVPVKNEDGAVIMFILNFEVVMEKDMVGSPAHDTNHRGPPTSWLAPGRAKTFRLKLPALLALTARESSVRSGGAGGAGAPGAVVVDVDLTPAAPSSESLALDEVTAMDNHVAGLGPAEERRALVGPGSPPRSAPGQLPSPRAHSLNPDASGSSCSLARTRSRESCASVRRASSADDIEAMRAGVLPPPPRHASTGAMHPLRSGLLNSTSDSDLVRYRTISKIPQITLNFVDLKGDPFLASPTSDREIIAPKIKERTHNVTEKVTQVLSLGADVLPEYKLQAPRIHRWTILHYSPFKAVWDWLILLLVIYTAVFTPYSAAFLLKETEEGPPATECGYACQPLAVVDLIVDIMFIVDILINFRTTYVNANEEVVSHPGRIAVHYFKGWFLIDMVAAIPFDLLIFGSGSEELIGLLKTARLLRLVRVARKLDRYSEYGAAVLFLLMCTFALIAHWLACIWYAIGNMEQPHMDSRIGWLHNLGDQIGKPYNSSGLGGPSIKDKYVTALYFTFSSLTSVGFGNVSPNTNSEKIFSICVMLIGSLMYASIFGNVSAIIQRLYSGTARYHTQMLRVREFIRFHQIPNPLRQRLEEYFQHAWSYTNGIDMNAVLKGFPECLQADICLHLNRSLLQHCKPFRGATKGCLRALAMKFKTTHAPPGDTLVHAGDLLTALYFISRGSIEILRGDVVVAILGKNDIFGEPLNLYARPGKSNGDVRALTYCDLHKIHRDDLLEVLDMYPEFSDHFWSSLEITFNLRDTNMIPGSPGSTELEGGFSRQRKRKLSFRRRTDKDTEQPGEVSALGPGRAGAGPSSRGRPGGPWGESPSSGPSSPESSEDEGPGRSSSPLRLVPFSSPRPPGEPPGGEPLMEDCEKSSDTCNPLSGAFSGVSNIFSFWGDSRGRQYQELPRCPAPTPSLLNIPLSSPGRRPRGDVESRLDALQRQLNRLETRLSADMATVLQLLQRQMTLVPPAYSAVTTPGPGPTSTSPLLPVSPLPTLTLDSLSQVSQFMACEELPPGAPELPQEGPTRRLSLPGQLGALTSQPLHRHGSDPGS
KCC2 mod – modulators of human KCC2 chloride dependent transport; Q9H2X9; hit rate 2.2% among 190,000; KCC2 cells, thallium flux FluoZin-2 fluorescence; B-score of Tl+ flux slope (higher = more flux/activation; lower = inhibition) at 10 µM;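 active means thallium flux slope and its plate-corrected score both differing from the plate sample mean at a set confidence after two filtering rounds, in either direction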;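 further: slope of fluorescence scaled to starting intensity during 10 to 20 s after thallium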
KCC2 sec1 – KCC2 (human) modulation, secondary assay; shares compounds with KCC2 mod; HEK293-KCC2, thallium flux, FluoZin2 fluorescence; stronger effect = higher value; normalised thallium flux (F/F0 slope) at 10 µM; hit rate 15% among 3,700; AID 1713;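 active means thallium flux slope above the same plate's solvent-only control mean plus 3 SD; inconclusive means the two replicate wells disagree; inactive means no significant difference from solvent-only control wells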
KCC2 bumet counter – thallium flux despite bumetanide block in KCC2 cells, secondary assay 3. shares compounds with KCC2 mod. HEK293-KCC2 + bumetanide/ouabain, thallium flux FluoZin2; stronger effect = higher value. normalized thallium flux at 10 µM. hit rate 49% among 3,700;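 active means thallium entry rate above the same plate's blocked-transporter control wells by more than 3 SD; inconclusive means the two repeat wells disagree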;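 further: raw slope of fluorescence over initial fluorescence between 10 and 20 s after thallium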
KCC2 sec2 – confirmation of human KCC2 transport modulators; hit rate 23% among 3,700; HEK293-KCC2, thallium flux FluoZin2 fluorescence; actives lie on both sides; F/F0 rise rate, 10–20 s post-thallium; shares compounds with KCC2 mod; normalized thallium flux at 10 µM;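 active means thallium flux slope more than 3 SD above or below the plate's solvent-only control mean, mostly below; inconclusive means the two repeat wells disagreed; inactive means no significant shift from solvent-only controls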
HEK293 Tl flux – acts in parental HEK cells, KCC2 counter-screen; shares compounds with KCC2 mod; HEK293 parental cells, thallium flux FluoZin2, ouabain; baseline-ratio fluorescence slope, 10–20 s after thallium; thallium flux rate (normalised fluorescence) at 10 µM; hit rate 46% among 3,700;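 active means thallium flux rate significantly above the same plate's solvent-only control wells, beyond their mean plus 3 SD; inconclusive means the two replicate wells gave conflicting results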
KCC2 ouabain – modulates human KCC2 on retest with ouabain. shares compounds with KCC2 mod. HEK293-KCC2, thallium flux FluoZin2 fluorescence; bidirectional: low = inhibitor, high = activator. raw Tl+ flux slope (below DMSO = inhibition, above = activation) at 10 µM. hit rate 48% among 3,700;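 active means thallium flux slope beyond 3 SD from same-plate DMSO control mean in most replicates, usually higher, sometimes lower; inconclusive means repeat tests gave conflicting results; inactive means no significant difference from controls in most replicates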;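 further: slope of initial-normalized fluorescence between seconds 10 and 20 after thallium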
HEK counter2 – counter-screen for KCC2 modulators: effect in parental HEK293 cells | shares compounds with KCC2 mod | thallium flux FluoZin-2 fluorescence slope | thallium flux slope at 10 µM | hit rate 33% among 3,700 | AID 1718;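 active means thallium flux slope above the same plate's solvent-control mean plus 3 SD in both duplicate wells; inconclusive means duplicate wells that disagreed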;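 further: run without ouabain in cells lacking the KCC2 cotransporter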
Large screens that a line does not name were inactive (follow-up assays come after a bar, where shown). Sampled rows, rich in hits. Any-hit rate of the full collection: about 4.2%.

C[C@@H](NC(=O)OC(C)(C)C)C(=O)NCC1CCC(C(=O)N[C@@H](Cc2ccccc2)C(=O)O)CC1 (some centres not stated)	none (no result: KCC2 mod)
O=C(/C=C/c1cn(CC(O)CN2CCCCC2)c2ccccc12)c1cccs1 (configuration not stated)	KCNQ1 block 7, KCC2 mod 4.6 | KCC2 sec1 inactive | KCC2 bumet counter inactive | KCC2 sec2 0.024 | HEK293 Tl flux inactive | KCC2 ouabain 0.016 | HEK counter2 inactive
Cc1cc(OC(=O)c2cccs2)ccc1C(C)C	none
Cc1ncc(CO)c(/C=N/NC(=O)c2ccc(O)cc2)c1O	none
CCN(CC)C(=O)c1[nH]cnc1C(=O)NC1CCN(C(=O)OC(C)(C)C)CC1	none (no result: KCNQ1 block, AI-2 QS modul, KCNQ1 pot, hERG rescue, KCC2 mod)
COc1ccc(CC(=O)Nc2ccc(-c3nc4cc(C)ccc4o3)c(O)c2)cc1OC	KCC2 mod -5.4 | KCC2 sec1 inactive | KCC2 bumet counter inactive | KCC2 sec2 inactive | HEK293 Tl flux inactive | KCC2 ouabain inactive | HEK counter2 inactive
Cc1ccc(C(=O)N2CCCC2)cc1Br	KCC2 mod -3.1 | KCC2 sec1 inactive | KCC2 bumet counter inconclusive | KCC2 sec2 inactive | HEK293 Tl flux inactive | KCC2 ouabain inactive | HEK counter2 inactive
Cc1ccc(NC(=S)NNc2ncc(C(F)(F)F)cc2Cl)cc1	KCC2 mod 16.7 | KCC2 sec1 inconclusive | KCC2 bumet counter 0.0783 | KCC2 sec2 inactive | HEK293 Tl flux 0.0126 | KCC2 ouabain 0.0418 | HEK counter2 0.0118
CN(CCC#N)C(=O)COC(=O)c1ccc(Cl)c(S(=O)(=O)N(C)c2ccccc2)c1	none
O=C(NNc1nc2c(F)cc(F)cc2s1)C1COc2ccccc2O1 (configuration not stated)	KCC2 mod 6 | KCC2 sec1 inconclusive | KCC2 bumet counter 0.036 | KCC2 sec2 inactive | HEK293 Tl flux inconclusive | KCC2 ouabain 0.033 | HEK counter2 inconclusive
COc1ccccc1NC(=O)NC1CCS(=O)(=O)C1 (configuration not stated)	none (no result: KCC2 mod)
C=CCn1c(O)c(N=NC(=S)Nc2ccccc2C)c2cc(S(=O)(=O)N3CCOCC3)ccc21	KCNQ1 pot 9, KCC2 mod 14 | KCC2 sec1 0.013 | KCC2 bumet counter 0.072 | KCC2 sec2 inactive | HEK293 Tl flux 0.02 | KCC2 ouabain inactive | HEK counter2 0.015
O[C@@H]1CN(Cc2ccc(-n3cccn3)cc2)CC[C@H]1N1CCN(c2ccccc2F)CC1	none (no result: KCC2 mod)
O=c1[nH]c(=O)n(C2CCCO2)cc1F (configuration not stated)	KCC2 mod 7.51 | KCC2 sec1 inactive | KCC2 bumet counter inactive | KCC2 sec2 inactive | HEK293 Tl flux inactive | KCC2 ouabain inactive | HEK counter2 inactive
Cc1ccc(Nc2nnc(SCC(=O)c3ccc(Br)s3)s2)c(C)c1	KCC2 mod -3.9 | KCC2 sec1 inactive | KCC2 bumet counter inconclusive | KCC2 sec2 inconclusive | HEK293 Tl flux inactive | KCC2 ouabain 0.013 | HEK counter2 inactive
O=C(CCSc1nnc(-c2ccncc2)o1)Nc1cccc(Cl)c1	none (no result: KCC2 mod)
Cc1nc(NCCc2ccc(F)cc2)c2nnn(Cc3ccccc3)c2n1	none (no result: AI-2 QS modul, KCC2 mod)
CN(C)C(=O)c1cc(C(=O)c2ccc(C(F)(F)F)cc2)c[nH]1	none (no result: KCC2 mod)
Cc1ccc(SCc2cn3c(C)csc3n2)cc1	none
Cc1ccc(Nc2nnc(SC/C(O)=C(\C#N)c3nc4ccccc4[nH]3)s2)c(C)c1	KCC2 mod -4.2 | KCC2 sec1 inconclusive | KCC2 bumet counter inactive | KCC2 sec2 inconclusive | HEK293 Tl flux inconclusive | KCC2 ouabain 0.014 | HEK counter2 0.012
CC1CCCC(C)N1c1nnc(NC(=O)c2cc(-c3ccc(Br)cc3)on2)s1 (configuration not stated)	KCC2 mod 12 | KCC2 sec1 inactive | KCC2 bumet counter 0.02 | KCC2 sec2 inactive | HEK293 Tl flux 0.011 | KCC2 ouabain inconclusive | HEK counter2 inconclusive
COc1ccc(N2CCN(c3ncnc4scc(-c5ccc(C)cc5)c34)CC2)cc1	none (no result: AI-2 QS modul, KCC2 mod)
N#Cc1ccc(NC(=O)Cn2cnc(S(=O)(=O)N3CCCC3)c2)cc1	none (no result: KCC2 mod)
O=C(NC(Cc1ccccc1)C(=O)O)/C(=C/c1ccc(F)cc1)NC(=O)c1ccccc1 (configuration not stated)	none
CCN(CC)CCn1c(=S)[nH]c2ccc(Br)cc2c1=O	KCC2 mod 17.4 | KCC2 sec1 inactive | KCC2 bumet counter 0.0171 | KCC2 sec2 inactive | HEK293 Tl flux 0.0112 | KCC2 ouabain inactive | HEK counter2 inconclusive
Cc1ccc(C)c(NC(=S)N/N=C2/CCCCc3ccccc32)c1	KCC2 mod 9.62 | KCC2 sec1 inactive | KCC2 bumet counter 0.0355 | KCC2 sec2 0.0466 | HEK293 Tl flux 0.0374 | KCC2 ouabain 0.0375 | HEK counter2 0.0384
O=S1(=O)CCN2C=Nc3sc4c(c3C2=N1)CCCC4	none (no result: KCC2 mod)
COc1ccc(CN(C)C(=O)c2ccc(OCC(=O)Nc3cccc(C(F)(F)F)c3)c(OC)c2)c(OC)c1	none (no result: KCC2 mod)
COC(=O)c1ccc2c(=O)n(CCCCCC(=O)NCCNC(C)=O)c(=O)[nH]c2c1	KCC2 mod 5.37 | KCC2 sec1 inactive | KCC2 bumet counter inactive | KCC2 sec2 inactive | HEK293 Tl flux inactive | KCC2 ouabain inactive | HEK counter2 inactive
O=C(Nc1ccccc1)n1cc(-c2ccccn2)c(N2CCOCC2)n1	none
COc1ccc(-n2c(=S)[nH]c3sc(-c4ccccc4)cc3c2=O)c(OC)c1	KCC2 mod 9.49 | KCC2 sec1 0.0141 | KCC2 bumet counter 0.0268 | KCC2 sec2 0.0246 | HEK293 Tl flux 0.02 | KCC2 ouabain inconclusive | HEK counter2 inactive
O=C(CCc1nc2ccccc2c(=O)[nH]1)OCC(=O)N1CCc2ccccc21	none
